This note sets out measurements from ChEMBL document CHEMBL1128674, “Evaluation of physicochemical parameters important to the oral bioavailability of peptide-like compounds: implications for the synthesis of renin inhibitors” (J Med Chem, 1995).

Data set [1] in a line: Partition coefficient (logP). The following applies: octanol/water. The class given is physicochemical. Summed up: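 Log P obtained by a correlation method at pH 6.5.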
Data set [2] is described as follows: Acid dissociation constant of the compound. In kind it is ADME.

As usually defined, the logP is the decadic logarithm of the partition coefficient of the neutral form, usually between octanol and water. The pKa is the negative logarithm of the acid dissociation constant. Higher therefore signals a group that holds its proton tightly. For `CC(C)C[C@H](O)[C@H](O)[C@H](CC1CCCCC1)NC(=O)CN`, in data set [1], the log partition coefficient (logP) was 1.52. In data set [2], this molecule gave a pKa of 7.5.
On to `CCCC[C@H](NC(=O)[C@H](Cc1ccccc1)n1cccc1)C(=O)N[C@@H](CC1CCCCC1)[C@@H](O)[C@@H](O)CC(C)C`, for which the logP in data set [1] stood at 4.9.
The molecule `CC(C)C[C@H](O)[C@H](O)[C@H](CC1CCCCC1)NC(=O)[C@H](Cc1csc(N)n1)NC(=O)[C@H](Cc1ccccc1)NS(=O)(=O)N1CCN(C(=O)CCC(=O)O)CC1` gave a logP in data set [1] of 2.03. In data set [2], this molecule gave a pKa of 5.9.
Consider `CC(C)C[C@H](O)[C@H](O)[C@H](CC1CCCCC1)NC(=O)[C@H](Cc1csc(N)n1)NC(=O)[C@H](Cc1ccccc1)NS(=O)(=O)N1CCOCC1`, for which the logP in data set [1] was 3.01.
On the same count and under the same terms, the same measure for `CC(C)C[C@H](O)[C@H](O)[C@@H](N)CC1CCCCC1`: 1.86.
Molecule `CC(C)C[C@H](O)[C@H](O)[C@H](CC1CCCCC1)NC(=O)C[C@@H](NC(=O)OC(C)(C)C)C(=O)O` displayed a log partition coefficient (logP) in data set [1] of 2.06. This molecule returned a pKa in data set [2] of 4.7.
`CC(C)C[C@H](O)[C@H](O)[C@H](CC1CCCCC1)NC(=O)/C=C/c1ccccc1` yielded a lipophilicity (logP) in data set [1] of 3.61.
On the same count and under the same terms, the value for `CC(C)C[C@H](O)[C@H](O)[C@H](CC1CCCCC1)NC(=O)CCCCCc1ccccc1` was 4.66.
